Series [1] concerns Influenza A virus. The experiment in a line: Antiviral activity against Influenza virus A/PR/8/34 infected in MDCK cells assessed as reduction in viral titer after 48 hrs by hemagglutinination assay. Type of series: functional, A/Puerto Rico/8/1934(H1N1). The settings on record: for Activity: A/Puerto Rico/8/1934(H1N1). Summed up: (§1)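 MDCK monolayers grown to confluence in Iscove medium with 10% FBS and 2 mM L-glutamine. Infected with A/PR/8/34 at MOI 0.1 for 48 h in growth medium with 0.3% BSA, 0.22% bicarbonate and TPCK-trypsin. Compound or DMSO added at the start of infection and kept throughout. Supernatant titre measured by TCID50 on MDCK cells using hemagglutination (Reed–Muench).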

Series [2] relates to Influenza A virus. In words: Antiviral activity against Influenza virus A/PR/8/34 infected in MDCK cells assessed as reduction in viral titer at 50 uM after 48 hrs by hemagglutinination assay relative to untreated control. Format: functional, A/Puerto Rico/8/1934(H1N1). Summed up:
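MDCK monolayers infected with A/PR/8/34 at MOI 0.1 for 48 h, with 50 µM compound throughout. Supernatant logTCID50 determined by hemagglutination (Reed–Muench). Fold decrease obtained by subtracting each logTCID50 from the DMSO-control value and taking the inverse log.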

Series [3] deals with Influenza A virus. In words: Antiviral activity against Influenza virus A/PR/8/34 infected in MDCK cells assessed as reduction in viral titer at 50 uM after 48 hrs by hemagglutinination assay. Format: functional, organism-based. The note with it: A/Puerto Rico/8/1934(H1N1). Summed up: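 Confluent MDCK monolayers infected with A/PR/8/34 at MOI 0.1, with compound at 50 µM present for the entire 48 h. Viral titre in supernatants expressed as logTCID50, read by hemagglutination on MDCK cells (Reed–Muench). DMSO-treated infected cells served as control.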

In series [4] the test system is MDCK. In words: Cytotoxicity against MDCK cells up to 100 uM after 48 hrs. The settings on record: dog. Format: cell-based, Canis lupus familiaris.
Series [5] concerns Influenza A virus. The experiment in a line: Antiviral activity against Influenza virus A/PR/8/34 infected in MDCK cells assessed as log reduction in viral replication at 1 uM after 48 hrs by hemagglutinination assay relative to control. Format: functional, A/Puerto Rico/8/1934(H1N1). Summed up: as §1

Calls of active or inactive are those of the source. No cut-off for these calls is given here.

Results on 41 compounds are retold here after ChEMBL document CHEMBL1926504, “Design, synthesis, and evaluation of novel small molecule inhibitors of the influenza virus protein NS1” (Bioorg Med Chem, 2012).

For `COc1ccccc1C(=O)NCCCc1ccccc1`, the “log10 TCID50” value in series [1] was found to be 5.8. Besides, the “fold change (FC)” value in series [2] was found to be 500.
On to `O=C(CCc1ccccc1O)Nc1ccccc1`, for which, in series [1], the outcome was Active.
Regarding `O=C(Cc1ccccc1O)NCCc1ccccc1`, the outcome in series [1] was Active.
As to `O=C(NCCc1ccccc1)c1ccccc1O`, the “log10 TCID50” value in series [1] turned out to be 7.1. The “fold change (FC)” value in series [2] came to 25.
As to `O=C(NCCOc1ccccc1)c1ccccc1O`, in series [1], the result was Active.
Regarding `O=C(N/N=C/c1ccc2c(c1)CCC2)c1ccccc1O`, in series [3], the result was Active. The “log10 TCID50” value in series [1] is recorded as 7.1. Also, the Activity entry in series [4] was “Non-toxic”. Also, in series [2], the “fold change (FC)” value came to 25.
Consider `O=C(N/N=C/c1ccc(O)cc1)c1ccccc1O`, for which the result in series [3] was Active.
For `O=C(NCCCc1ccccc1)c1ccccc1[N+](=O)[O-]`, the “log10 TCID50” value in series [1] is on record as 6.5. Further, the “fold change (FC)” value in series [2] is 100.
For `O=C(NCCCc1ccccc1)c1ccccc1`, in that order: 6.8 and 50.
In the case of `O=C(NCCCc1ccccc1)c1ccccc1O`, in series [1], the “log10 TCID50” value is listed as 5.7. The Activity entry in series [4] is reported as “Non-toxic”. Also, the “fold change (FC)” value in series [2] is 630.
For `O=C(NCCCc1ccccc1)c1cc2ccccc2cc1O`, in series [1], the outcome was Active.
Same read-out and setting: the same measure for `Nc1ccc([N+](=O)[O-])cc1C(=O)NCCCc1ccccc1`: “Active”.
Regarding `O=C(N/N=C/c1ccc([N+](=O)[O-])cc1)c1ccccc1O`, in series [3], the result was Active.
Regarding `O=C(N/N=C/c1ccccc1)c1ccccc1O`, the outcome in series [3] was Active.
Still for that read-out and setting: the same measure for `O=C(NCCCCc1ccccc1)c1ccccc1O`: “Active”; for `O=C(N/N=C/c1ccc2ccccc2c1)c1ccccc1O`: “Active”.
Consider `Nc1ccc(C(=O)NCCCc2ccccc2)c(O)c1`, for which the outcome in series [1] was Active.
Still for that read-out and setting: the same measure for `O=C(NCCCc1ccccc1)c1ccc2c(c1)OCO2`: “Active”.
As to `Nc1ccccc1C(=O)NCCCc1ccccc1`, in series [1], the outcome was Active. For the same compound, in series [4], the Activity result was “Non-toxic”. Moreover, in series [5], the FC is reported as greater than 2.
On to `O=C(N/N=C/c1ccc(Cl)cc1)c1ccccc1O`, for which the outcome in series [3] was Active.
Consider `O=C(NCCCc1ccccc1)c1ccc2ccccc2c1O`, for which the outcome in series [1] was Active.
On to `O=C(NCCCc1ccccc1)c1ccc2ccccc2n1`, for which, in series [1], the outcome was Active.
As to `O=C(NCCCc1ccccc1)c1nccc2ccccc12`, the outcome in series [1] was Active.
In the case of `COc1ccc(/C=N/NC(=O)c2ccccc2O)cc1`, the result in series [3] was Active.
As to `O=C(NCCCc1ccccc1)c1ccccc1F`, the outcome in series [1] was inactive.
Turning to `O=C(CCc1ccccc1O)NCc1ccccc1`, the outcome in series [1] was Active.
On the same count and under the same terms, the entry for `O=C(NCCCc1ccccc1)c1ccccc1Cl` is “Active”; for `CN(CCCc1ccccc1)C(=O)c1ccccc1O` it is “Active”; for `O=C(NCCCc1ccccc1)c1ccccn1` it is “Active”.
Same read-out and setting: the entry for `Nc1ccccc1C(=O)NCCOc1ccccc1` is “Active”; for `O=C(NCCCc1ccccc1)c1c(O)ccc2ccccc12` it is “Active”.
On to `O=C(NCCCc1ccccc1)c1ccccc1Br`, for which the outcome in series [1] was inactive.
With `O=C(NCCCc1ccccc1)c1ccc(O)cc1`, the “log10 TCID50” value in series [1] amounted to 6.5. The “fold change (FC)” value in series [2] is listed as 100.
In the case of `O=C(NCCCc1ccccc1)c1cc2ccccc2cn1`, the outcome in series [1] was Active.
Consider `O=C(CCCc1ccccc1)Nc1ccccc1O`, for which the result in series [1] was Active.
For `Cc1ccccc1C(=O)NCCCc1ccccc1`, in series [1], the “log10 TCID50” value is listed as 6.3. In addition, the “fold change (FC)” value in series [2] is 158.
Take `Nc1ccc(Cl)cc1C(=O)NCCCc1ccccc1`: the outcome in series [1] was Active.
Regarding `O=C(NCCCc1ccccc1)c1cccc(O)c1`, in series [1], the “log10 TCID50” value was determined as 6.2. Besides, the “fold change (FC)” value in series [2] worked out at 200.
Turning to `O=C(NCCCc1ccccc1)c1ccccc1I`, the outcome in series [1] was Active.
Same read-out and setting: the same measure for `N#Cc1ccccc1C(=O)NCCCc1ccccc1`: “Active”.
Same read-out and setting: the entry for `COc1ccc(N)c(C(=O)NCCCc2ccccc2)c1` is “Active”.
